Measured values taken from ChEMBL document CHEMBL4196187, “Peloruside E (22-Norpeloruside A), a Pelorusane Macrolide from the New Zealand Marine Sponge Mycale hentscheli, Retains Microtubule-Stabilizing Properties” (J Nat Prod, 2018).
Active and inactive are the calls of the source. No cut-off for these calls is given here.

What was measured:
HL-60 [1] = assay: Growth inhibition of human HL60 cells after 48 hrs by MTT assay; assay type: functional, cell-based; conditions: HL-60, 48 h
Outline: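 Human promyelocytic leukemia HL-60 cells; MTT cell proliferation read-out after 48 h incubation. IC50 derived from n = 3 replicates, reported as SEM.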

HL-60 [2] = assay: Cell cycle arrest in human HL60 cells assessed as accumulation at G1 phase at 300 nM after 18 hrs by propidium iodide staining based flow cytometry (reference value: 62%); assay type: functional
HL-60 [3] = assay: Cell cycle arrest in human HL60 cells assessed as accumulation at S phase at 1500 nM after 18 hrs by propidium iodide staining based flow cytometry (reference value: 20%); assay type: functional
HL-60 [4] = assay: Cell cycle arrest in human HL60 cells assessed as accumulation at G2/M phase at 300 nM after 18 hrs by propidium iodide staining based flow cytometry (reference value: 19%); assay type: functional
HL-60 [5] = assay: Cell cycle arrest in human HL60 cells assessed as accumulation at S phase at 300 nM after 18 hrs by propidium iodide staining based flow cytometry (reference value: 20%); assay type: functional
HL-60 [6] = assay: Cell cycle arrest in human HL60 cells assessed as accumulation at G2/M phase at 1500 nM after 18 hrs by propidium iodide staining based flow cytometry (reference value: 19%); assay type: functional
HL-60 [7] = assay: Cell cycle arrest in human HL60 cells assessed as accumulation at G1 phase at 1500 nM after 18 hrs by propidium iodide staining based flow cytometry (reference value: 62%); assay type: functional
HL-60 [8] = assay: Cell cycle arrest in human HL60 cells assessed as accumulation at S phase at 1000 nM after 18 hrs by propidium iodide staining based flow cytometry (reference value: 20%); assay type: functional
HL-60 [9] = assay: Cell cycle arrest in human HL60 cells assessed as accumulation at G1 phase at 1000 nM after 18 hrs by propidium iodide staining based flow cytometry (reference value: 62%); assay type: functional
Sus scrofa = species on record: Sus scrofa; assay: Induction of porcine brain tubulin polymerization at 2.8 uM measured at 1 min interval over 100 mins by fluorescence assay
HL-60 [10] = assay: Cell cycle arrest in human HL60 cells assessed as accumulation at G2/M phase at 1000 nM after 18 hrs by propidium iodide staining based flow cytometry (reference value: 19%); assay type: functional
HL-60 [11] = assay: Cell cycle arrest in human HL60 cells assessed as accumulation at G2/M phase at 500 nM after 18 hrs by propidium iodide staining based flow cytometry (reference value: 19%); assay type: functional
HL-60 [12] = assay: Cell cycle arrest in human HL60 cells assessed as accumulation at G2/M phase at 100 nM after 18 hrs by propidium iodide staining based flow cytometry (reference value: 19%); assay type: functional
HL-60 [13] = assay: Cell cycle arrest in human HL60 cells assessed as accumulation at S phase at 500 nM after 18 hrs by propidium iodide staining based flow cytometry (reference value: 20%); assay type: functional
HL-60 [14] = assay: Cell cycle arrest in human HL60 cells assessed as accumulation at G1 phase at 500 nM after 18 hrs by propidium iodide staining based flow cytometry (reference value: 62%); assay type: functional
HL-60 [15] = assay: Cell cycle arrest in human HL60 cells assessed as accumulation at S phase at 100 nM after 18 hrs by propidium iodide staining based flow cytometry (reference value: 20%); assay type: functional
HL-60 [16] = assay: Cell cycle arrest in human HL60 cells assessed as accumulation at G1 phase at 100 nM after 18 hrs by propidium iodide staining based flow cytometry (reference value: 62%); assay type: functional

Row | Structure (SMILES) | IC50 (HL-60 [1]) | Activity (HL-60 [2]) | Activity (HL-60 [3]) | Activity (HL-60 [4]) | Activity (HL-60 [5]) | Activity (HL-60 [6]) | Activity (HL-60 [7]) | Activity (HL-60 [8]) | Activity (HL-60 [9]) | induction (Sus scrofa) | Activity (HL-60 [10]) | Activity (HL-60 [11]) | Activity (HL-60 [12]) | Activity (HL-60 [13]) | Activity (HL-60 [14]) | Activity (HL-60 [15]) | Activity (HL-60 [16])
1 | CC[C@H](/C=C(/C)[C@@H]1C[C@@H](OC)C[C@H](O)[C@@H](C)[C@@]2(O)O[C@@H](C[C@@H](OC)[C@H](O)C(=O)O1)C[C@@H](OC)[C@H]2O)CO | 90 nM | 38% | 23% | 39% | 22% | 49% | 29% | – | – | – | – | – | – | – | – | – | –
2 | CC(=O)O[C@H]1C(=O)[C@@]2(C)[C@H]([C@H](OC(=O)c3ccccc3)[C@]3(O)C[C@H](OC(=O)[C@H](O)[C@@H](NC(=O)c4ccccc4)c4ccccc4)C(C)=C1C3(C)C)[C@]1(OC(C)=O)CO[C@@H]1C[C@@H]2O [PACLITAXEL] | – | – | – | – | – | – | – | 19% | 28% | Active | 53% | – | – | – | – | – | –
3 | CC[C@H](/C=C(/C)[C@@H]1C[C@@H](OC)C[C@H](O)C(C)(C)[C@@]2(O)O[C@@H](C[C@@H](OC)[C@H](O)C(=O)O1)C[C@@H](OC)[C@H]2O)CO | 19 nM | – | – | – | – | – | – | – | – | Active | – | 47% | 50% | 23% | 30% | 23% | 27%
